Data set [1] addresses T1, Caspase-2 (Homo sapiens) (UniProt P42575).
T1 sequence (whole entry): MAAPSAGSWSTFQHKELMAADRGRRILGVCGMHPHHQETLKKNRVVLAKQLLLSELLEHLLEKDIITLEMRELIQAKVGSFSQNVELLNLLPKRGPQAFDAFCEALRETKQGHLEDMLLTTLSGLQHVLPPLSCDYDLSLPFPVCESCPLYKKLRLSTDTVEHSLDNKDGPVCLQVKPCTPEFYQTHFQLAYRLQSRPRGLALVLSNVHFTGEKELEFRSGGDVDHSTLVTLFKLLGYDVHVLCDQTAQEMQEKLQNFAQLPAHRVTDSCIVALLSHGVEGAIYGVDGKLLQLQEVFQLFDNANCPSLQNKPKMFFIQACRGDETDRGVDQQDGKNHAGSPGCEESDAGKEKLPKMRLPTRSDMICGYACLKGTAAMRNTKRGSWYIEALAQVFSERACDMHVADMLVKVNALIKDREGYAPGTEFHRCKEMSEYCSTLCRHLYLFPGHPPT
Put plainly: Inhibition of recombinant caspase-2 (unknown origin) at 12.5 uM using Z-VDVAD-AFC as substrate measured after 40 mins by fluorescence assay relative to control. In short, it runs like this:
(§1)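 Two-point single-run screen in duplicate at 12.5 and 6.25 µM. Then 5 µM Z-VDVAD-AFC, 40 min at 37 °C, stopped with 5 M acetic acid. AFC fluorescence read at ex 400/em 505 nm, corrected for buffer+protein background.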

The target of data set [2] is T1, Caspase-2 (Homo sapiens). Put plainly: Inhibition of recombinant caspase-2 (unknown origin) at 6.25 uM using Z-VDVAD-AFC as substrate measured after 40 mins by fluorescence assay relative to control. In short, it runs like this: as §1
Data set [3] has as its target T2, Caspase-2 (Homo sapiens, UniProt P42575).
T2 sequence (P42575 whole entry): T1 sequence (whole entry)
Put plainly: Inhibition of recombinant caspase-2 (unknown origin) using Z-VDVAD-AFC as substrate measured after 40 mins by fluorescence assay. In short, it runs like this: (§2)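 Ten-point curves in duplicate, 0.4 nM–100 µM. Enzyme (5 nM caspase-2 or cp-caspase-2) in MES pH 6.5 buffer with 10 mM DTT, preincubated with compound 40 min at 37 °C. Then 5 µM Z-VDVAD-AFC. AFC read at ex 400/em 505 nm every 3 min for 1 h. Background-corrected 40-min values fitted to four-parameter sigmoidal curves. Mean ± SEM of N independent experiments.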

A further data set is filed under the species Homo sapiens. Put plainly: Selectivity ratio of IC50 for recombinant caspase-3 (unknown origin) to recombinant caspase-2 (unknown origin).
The target of data set [4] is T1, Caspase-2 (Homo sapiens). Put plainly: Covalent irreversible binding affinity to recombinant caspase-2 (unknown origin) assessed as modification at Cys320 residue measured after 1 hr by trypsin digestion based UPLC-MS/MS analysis. In short, it runs like this:
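Recombinant caspase-2 (34 µM, 15 µL) mixed with test compound (1 µL of 10 mM DMSO stock), brought to 50 µL in MES pH 6.5 caspase-2 buffer, 1 h at 37 °C. Then iodoacetamide (62 mM final) 1 h dark RT. Samples denatured in 8 M urea/5 mM DTT and re-alkylated with IAD. Trypsin digestion overnight at 37 °C with 10% acetonitrile. C18 desalting, then gradient LC-MS/MS peptide sequencing.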

Data set [5] concerns HepG2. The data set is described as follows: Induction of GSH depletion in human HepG2 cells at <10 uM measured after 22 hrs by GSH-glo luminescence assay. Format: functional, cell-based. In short, it runs like this:
(§3)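 HepG2 cells at 250 cells/well, 1536-well format, settled 4 h at 37 °C and 5% CO2. Compound added (50 nL), 22 h incubation. Medium removed by centrifugation. GSH-Glo reagent 30 min at RT, then Luciferin Detection Reagent 15 min at RT. Luminescence read.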

Data set [6] has as its system HepG2. Put plainly: Induction of GSH depletion in human HepG2 cells at >10 uM measured after 22 hrs by GSH-glo luminescence assay. It is filed as functional, cell-based. In short, it runs like this: as §3
Data set [7] concerns HepG2. Put plainly: Cytotoxicity against human HepG2 cells assessed as reduction in cell viability measured after 22 hrs by cell-titer glo assay. It is filed as functional, cell-based. In short, it runs like this:
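HepG2 cells at 250 cells/well, 1536-well format, settled 4 h at 37 °C and 5% CO2. Compound added acoustically (50 nL), 22 h at 37 °C. CellTiter-Glo reagent added, 15 min at room temperature, then luminescence read.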

Data set [8] has as its target T2, Caspase-2. The data set is described as follows: Inhibition of recombinant cp-caspase-2 (unknown origin) using Z-VDVAD-AFC as substrate measured after 40 mins by fluorescence assay. In short, it runs like this:
as §2

The target in data set [9] is T3, Caspase-3 (Homo sapiens, UniProt P42574).
T3 sequence (P42574 whole entry): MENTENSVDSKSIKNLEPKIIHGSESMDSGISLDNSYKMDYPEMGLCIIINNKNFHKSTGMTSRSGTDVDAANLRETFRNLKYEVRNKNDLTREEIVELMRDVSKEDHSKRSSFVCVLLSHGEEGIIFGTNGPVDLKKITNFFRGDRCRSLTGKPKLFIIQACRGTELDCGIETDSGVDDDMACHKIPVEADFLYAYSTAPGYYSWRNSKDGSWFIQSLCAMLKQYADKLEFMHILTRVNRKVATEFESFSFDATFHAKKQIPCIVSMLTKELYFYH
The data set is described as follows: Inhibition of recombinant caspase-3 (unknown origin) using Ac-DEVD-AFC as substrate measured after 40 mins by fluorescence assay.

For data set [10], the target named is T3, Caspase-3. The data set is described as follows: Inhibition of recombinant caspase-3 (unknown origin) at 125 uM using Ac-DEVD-AFC as substrate measured after 40 mins by fluorescence assay relative to control. The note with it: recombinant caspase-3, probe Ac-DEVD-AFC.
Data set [11] has as its target T3, Caspase-3. The data set is described as follows: Inhibition of recombinant caspase-3 (unknown origin) at 62.5 uM using Ac-DEVD-AFC as substrate measured after 40 mins by fluorescence assay relative to control. The note with it: recombinant caspase-3, probe Ac-DEVD-AFC.
Data set [12] addresses T1, Caspase-2 (Homo sapiens). The data set is described as follows: Irreversible inhibition of recombinant caspase-2 (unknown origin) assessed as ratio of Kinact/Ki using Z-VDVAD-AFC as substrate measured after 40 mins by fluorescence assay. In short, it runs like this:
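Caspase-2 kinetic fluorometric assay with Z-VDVAD-AFC. kOBS values obtained from progress curves at four or more inhibitor concentrations. kinact/Ki then derived by two-step irreversible secondary regression (Copeland).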

The target in data set [13] is T1, Caspase-2 (Homo sapiens). The data set is described as follows: Covalent irreversible binding affinity to recombinant caspase-2 (unknown origin) assessed as modification at Cys320 residue […] measured after 1 hr by trypsin digestion based UPLC-MS/MS analysis. In short, it runs like this:
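Recombinant caspase-2 (34 µM stock) incubated 1 h at 37 °C with compound (10 mM DMSO stock) in pH 6.5 MES buffer with NaCl, CHAPS, sucrose and 10 mM DTT. Free cysteines were capped with iodoacetamide (62 mM final, 1 h, dark, RT). Samples were dried, denatured in 8 M urea/DTT, re-alkylated, trypsin-digested overnight at 37 °C, C18-desalted and analysed by gradient LC-MS/MS peptide sequencing.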

Data set [14] relates to HepG2. The data set is described as follows: Induction of GSH depletion in human HepG2 cells measured after 22 hrs by GSH-glo luminescence assay. The note with it: HepG2, 22 h, read-out: pIC50 (converted).

Molecules are shown by their SMILES. “And” between values parts separate entries of the source, which are not always exact repeats. Equal entries are not always repeated. The source made the active and inactive calls. The calls are words filed in the database; no cut-off is given here. Where a SMILES comes first, the peptide text is derived from it.

The values below come from ChEMBL document CHEMBL5634075, “An electrophilic fragment screening for the development of small molecules targeting caspase-2” (Eur J Med Chem, 2023).

As usually defined, the inhibition is the percentage by which the read-out fell short of the control.

Consider `CN1C(=O)CN(C(=O)CCl)c2ccc(Br)cc21`, for which the figures for the inhibition on Caspase-2 (Homo sapiens) [1] and on Caspase-2 (Homo sapiens) [2] were 79% and 62%, respectively. Also, the IC50 was 3.16 µM at Caspase-2 [3], 6.03 µM at Caspase-2 [8] and greater than 50.1 µM on Caspase-3 [9]. Further, in the data set listed under Homo sapiens, the Ratio IC50 was greater than 16. Further, the result on Caspase-2 (Homo sapiens) [4], in the data set on HepG2 [6] and in the data set on HepG2 [7] was Active. Moreover, the result in the data set with HepG2 [5] was inactive. Moreover, the inhibition at 40 min, 125 µM on Caspase-3 [10] was 14%. Besides, on Caspase-3 [11], the inhibition at 40 min, 62.5 µM came out at 0%.
Consider `O=C1CN(C(=O)CCl)c2ccccc2N1`, for which the inhibition at Caspase-2 (Homo sapiens) [1] came out at 92%; on Caspase-2 (Homo sapiens) [2], 86%. Moreover, the IC50 was 1.07 µM and 3.31 µM at Caspase-2 [3]; 28.8 µM at Caspase-3 [9]. Besides, the Ratio IC50 in the data set filed under Homo sapiens turned out to be 27. At Caspase-2 (Homo sapiens) [12], the Ratio was 4.49 10^4/M/s. Also, the outcome on Caspase-2 (Homo sapiens) [4], in the data set with HepG2 [6] and in the data set with HepG2 [7] was Active. Moreover, in the data set on HepG2 [5], the result was inactive. At Caspase-3 [10], the inhibition at 40 min, 125 µM came to 90%. Further, the inhibition at 40 min, 62.5 µM on Caspase-3 [11] was found to be 59%.
For the compound `NC(=O)CI`, at Caspase-2 (Homo sapiens) [13], the outcome was Active.
For `CC(=O)N[C@H](C(=O)N[C@@H](CC(=O)O)C(=O)N[C@H](C(=O)N[C@@H](C)C(=O)N[C@H](C=O)CC(=O)O)C(C)C)C(C)C` (Ac-VDVAD-aldehyde), the IC50 on Caspase-2 [8] is 0.0479 µM.
In the case of `O=C(CCl)Nc1ccc(NC(=O)c2cccs2)cc1`, the inhibition at Caspase-2 (Homo sapiens) [1] stood at 93%; on Caspase-2 (Homo sapiens) [2], 92%. Moreover, the figures for the IC50 at Caspase-2 [3] and on Caspase-3 [9] were 1.29 µM and 9.55 µM, respectively. The Ratio IC50 in the data set filed under Homo sapiens came to 7. Further, on Caspase-2 (Homo sapiens) [12], the Ratio is 5.86 10^4/M/s. Also, on Caspase-2 (Homo sapiens) [4], the result was Active. The inhibition at 40 min, 125 µM at Caspase-3 [10] came to 30%. Also, the inhibition at 40 min, 62.5 µM at Caspase-3 [11] is 24%.
Take `COc1ccc2nc(NC(=O)CCl)sc2c1`: the inhibition at Caspase-2 (Homo sapiens) [1] came out at 79.7%. The figures for the IC50 at Caspase-2 [3] and on Caspase-3 [9] were 5.25 µM and greater than 63.1 µM, respectively. In the data set listed under Homo sapiens, the Ratio IC50 was greater than 12. Besides, on Caspase-3 [10], the inhibition at 40 min, 125 µM stood at 21.7%.
Regarding `Cc1nc(-c2ccc3c(c2)CCN3C(=O)CCl)cs1`, the inhibition worked out at 89% at Caspase-2 (Homo sapiens) [1] and 79% on Caspase-2 (Homo sapiens) [2]. In addition, the IC50 at Caspase-2 [3] is 1.82 µM and 3.39 µM; in the data set on HepG2 [7] (HepG2, 22 h), 2.24 µM; in the data set with HepG2 [14] it was 1.78 µM; on Caspase-2 [8], 4.9 µM; on Caspase-3 [9] it was 35.5 µM and > 31.6 µM. At Caspase-2 (Homo sapiens) [4], the result was Active. Besides, the inhibition at 40 min, 125 µM at Caspase-3 [10] worked out at 16%. The inhibition at 40 min, 62.5 µM at Caspase-3 [11] stood at 10%.
